Consider 17 compounds from ChEMBL document CHEMBL1152808, “Novel adenosine-derived inhibitors of 70 kDa heat shock protein, discovered through structure-based design” (J Med Chem, 2009).

Active and inactive are the calls of the source. No cut-off for these calls is given here.

Experiment [1] in a line: Binding affinity to HSP70 by Biocore direct binding assay. The method in brief: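 SPR direct binding: double His-tagged HSP70 construct immobilized on a Biacore sensor chip; KD determined from direct ligand binding.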
For experiment [2], the system named is HCT-116. In words: Cytotoxicity against human HCT116 cells by SRB assay. The format is functional. Put shortly: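 HCT116 human colon tumour cells; growth inhibition measured by sulforhodamine B (SRB) staining; GI50 reported.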
A short description of experiment [3]: Binding affinity to HSP90 by fluorescence polarization assay.
Experiment [4] can be described thus: Displacement of fluorescein labeled N6-(6-amino)hexyl-ATP-5-FAM from HSP70 by fluorescence polarization assay. Put shortly: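 Competitive FP binding: displacement of fluorescein-labelled ATP-based probe N6-(6-amino)hexyl-ATP-5-FAM (probe KD 0.4 µM) from HSP70 at 0.4 µM protein; IC50 from binding competition.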
(In fluorescence polarisation assays a small probe gives low polarisation when free and higher when bound to something large.)

The subject of experiment [5] is HCT-116. Kind of experiment: Inhibition of HSP70 in human HCT116 cells assessed as reduction of Raf1 protein levels after 24 hrs by Western blot. Type of experiment: cell-based. The method in brief:
(§1)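 HCT116 cells exposed to compound for 24 h at 0.05 or 0.1 µM or 2.5-40 µM. Raf-1, Her2 and HSP70 expression detected by Western blot. GAPDH served as loading control.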
On the technique in general: A western blot detects proteins with antibodies after separation by electrophoresis.

Experiment [6] relates to HCT-116. In words: Inhibition of HSP70 in human HCT116 cells assessed as reduction of […] protein levels after 24 hrs by Western blot. The format is cell-based. The method in brief:
as §1

As a reminder, the Kd is a measure of binding affinity in units of concentration. The low end stands for tighter binding, the high end for weaker binding. Usually GI50 stands for the concentration at which growth is held to half of that of the control. Low readings indicate more potent growth inhibition, high ones less potent growth inhibition. For orientation: IC50 means the concentration at which inhibition is half-maximal.

In experiment [1], `N#Cc1ccc(COC[C@H]2O[C@@H](n3c(NCc4ccc5ncccc5c4)nc4c(N)ncnc43)[C@H](O)[C@@H]2O)cc1` gave a Kd of 0.05 µM. The GI50 with HCT-116 [2] is > 80 µM. In addition, the IC50 in experiment [3] was > 400 µM; in experiment [4], 0.9 µM.

As to `Nc1ncnc2c1nc(NCc1ccc3ncccc3c1)n2[C@@H]1O[C@H](CO)[C@@H](O)[C@H]1O`, the GI50 with HCT-116 [2] is > 80 µM. In addition, the IC50 is > 400 µM in experiment [3] and 2.9 µM in experiment [4].

On to `Nc1ncnc2c1nc(N)n2[C@@H]1O[C@H](CO)[C@@H](O)[C@H]1O`, for which binding in experiment [1] was characterised by a dissociation constant (Kd) of 11 µM. In the experiment with HCT-116 [2], this compound yielded a GI50 of 0.05 µM. Also, the outcome in the experiment on HCT-116 [5] and in the experiment with HCT-116 [6] was inactive. The results for the IC50 in experiment [3] and in experiment [4] were > 400 µM and 9.4 µM, respectively.

With `Nc1ncnc2c1ncn2[C@@H]1O[C@H](COP(=O)(O)OP(=O)(O)OP(=O)(O)O)[C@@H](O)[C@H]1O` [ADENOSINE TRIPHOSPHATE], the results for the IC50 in experiment [3] and in experiment [4] were > 400 µM and 0.5 µM, respectively.

As for `Nc1ncnc2c1nc(NCc1ccc3ncccc3c1)n2[C@@H]1O[C@H](COCc2ccc(C(F)(F)F)cc2)[C@@H](O)[C@H]1O`, in experiment [1], the Kd is 0.06 µM. Also, it took 27 µM to inhibit growth in the experiment with HCT-116 [2] by half (GI50). The IC50 is > 400 µM in experiment [3] and 0.6 µM in experiment [4].

In the case of `Nc1ncnc2c1nc(NCc1ccc3ncccc3c1)n2[C@@H]1O[C@H](COCc2cc(F)c(F)c(F)c2)[C@@H](O)[C@H]1O`, the dissociation constant (Kd) in experiment [1] amounted to 0.12 µM. Moreover, the GI50 in the experiment on HCT-116 [2] was found to be 18 µM. Besides, the IC50 in experiment [3] is > 400 µM; in experiment [4], < 0.4 µM.

`Nc1ncnc2c1nc(NCc1ccc(Cl)c(Cl)c1)n2[C@@H]1O[C@H](CO)[C@@H](O)[C@H]1O`: the GI50 in the experiment on HCT-116 [2] came out at 26 µM. Besides, the IC50 in experiment [3] is > 400 µM; in experiment [4], 9.1 µM.

Regarding `CNc1nc2c(N)ncnc2n1[C@@H]1O[C@H](CO)[C@@H](O)[C@H]1O`, in the experiment with HCT-116 [2], halving of growth (GI50) required 13 µM. Besides, the IC50 in experiment [3] was > 400 µM; in experiment [4] it was 17 µM.

Turning to `Nc1ncnc2c1ncn2[C@@H]1O[C@H](CO)[C@@H](O)[C@H]1O` [ADENOSINE], the IC50 is > 400 µM in experiment [3] and 560 µM in experiment [4].

`Nc1ncnc2c1nc(NCc1ccccc1)n2[C@@H]1O[C@H](CO)[C@@H](O)[C@H]1O`: in the experiment with HCT-116 [2], the GI50 was > 80 µM. For the same compound, the IC50 in experiment [3] was > 400 µM; in experiment [4], 10 µM.

Compound `N#Cc1ccc(COC[C@H]2O[C@@H](n3c(NCc4ccc(Cl)c(Cl)c4)nc4c(N)ncnc43)[C@H](O)[C@@H]2O)cc1` yielded a Kd in experiment [1] of 0.3 µM. Also, the concentration for 50% growth inhibition (GI50) with HCT-116 [2] turned out to be 5 µM. The result with HCT-116 [5] and with HCT-116 [6] was Active. Also, the results for the IC50 in experiment [3] and in experiment [4] were > 400 µM and 0.5 µM, respectively.

`Nc1ncnc2c1nc(NCc1ccc(Cl)c(Cl)c1)n2[C@@H]1O[C@H](COCc2ccccc2)[C@@H](O)[C@H]1O`: the GI50 in the experiment on HCT-116 [2] is > 80 µM. The IC50 in experiment [3] is > 400 µM; in experiment [4] it was 2.4 µM.

On to `COC[C@H]1O[C@@H](n2c(NCc3ccc(Cl)c(Cl)c3)nc3c(N)ncnc32)[C@H](O)[C@@H]1O`, for which the 50% growth inhibitory concentration (GI50) in the experiment with HCT-116 [2] was > 80 µM. Also, the IC50 in experiment [3] is > 400 µM; in experiment [4], 3.2 µM.

In experiment [1], `Nc1ncnc2c1ncn2[C@@H]1O[C@H](COP(=O)(O)OP(=O)(O)O)[C@@H](O)[C@H]1O` [ADENOSINE DIPHOSPHATE] gave a Kd of 0.5 µM. For the same compound, the IC50 was > 400 µM in experiment [3] and 0.5 µM in experiment [4].

For `N#Cc1ccc(COC[C@H]2O[C@@H](n3c(NCc4ccccc4)nc4c(N)ncnc43)[C@H](O)[C@@H]2O)cc1`, in experiment [1], binding was characterised by a dissociation constant (Kd) of 0.2 µM. The 50% growth inhibitory concentration (GI50) in the experiment on HCT-116 [2] was > 80 µM. Moreover, the IC50 in experiment [3] is > 400 µM; in experiment [4] it was 1.3 µM.

In turn, `Nc1ncnc2c1nc(NCc1ccc(Cl)c(Cl)c1)n2[C@@H]1O[C@H](COCc2cc(F)c(F)c(F)c2)[C@@H](O)[C@H]1O` yielded a Kd in experiment [1] of 4.2 µM. It took 13 µM to inhibit growth in the experiment on HCT-116 [2] by half (GI50). The IC50 was > 400 µM in experiment [3] and 1.7 µM in experiment [4].

Turning to `Nc1ncnc2c1nc(NCc1ccc3c(c1)OCO3)n2[C@@H]1O[C@H](CO)[C@@H](O)[C@H]1O`, the 50% growth inhibitory concentration (GI50) in the experiment on HCT-116 [2] was > 80 µM. The IC50 in experiment [3] was > 400 µM; in experiment [4] it was 4.9 µM.
